Lung fibro prol: antiproliferative effect on LL 47 fibroblasts – human, LL 47 cells, CellTiter-Glo luminescence, primary screen | LL 47 human lung fibroblast viability, ATP luminescence; stronger effect = lower value | viability, % at 10 µM | 85,000 tested, 1.1% active;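 active = viability at or below 50% in the single dose screen; inactive = viability above 50%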;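 also: compound exposure lasted 72 h before the ATP readout; 100% = median luminescence of untreated cell-only wells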
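Material: human lung fibroblast line LL 47, low passage; Evaluation: viability percentage against median untreated-cell control; Buffer or medium: 15% FBS in IMEM; Incubation: 72 h compound exposure at 37 °C after overnight plating; Dosing: 0.1% DMSO in all compound wells; Measured by: CellTiter-Glo luminescence.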
H69AR growth 86K: proliferation blockers of H69AR lung cancer cells, primary screen, cell-based, human, 86K library. H69AR lung tumor viability, ATP luminescence, 72 h; stronger effect = lower value. viability, % at 10 µM. 85,000 tested, 6% active. AID 598, 2007;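 active = viability at or below 40%; inactive = viability above 40%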;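 also: multidrug resistant small cell line overexpressing MRP-1 efflux transporter; 100% = mean luminescence of untreated control wells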
Jurkat viability: cytotoxicity toward Jurkat T cells, primary screen, cytotoxicity control, cell-based, Jurkat E6.1, 60K MLSMR library; Jurkat E6.1 viability, ATP luminescence, 48 h; inhibition, % at 4 µM; 56,000 tested, 1.2% active;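 active = inhibition above the mean inhibition of all tested compounds plus 3 SD, cut at about 28% in these data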
HUVEC inhibit: inhibitors of HUVEC proliferation, primary screen, cell-based, 384-well | CellTiter-Glo luminescence, 72 h; stronger effect = lower value | viability, % at 10 µM (by protocol) | 86,000 tested, 1.1% active | AID 648, 2007;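 active = viability at or below 30%; inactive = viability above 30%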;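 also: 100% = median luminescence of DMSO-only cell control wells on each plate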
An asterisk follows results filed as active; . = no result given. Hits are enriched below; roughly 6.4% of the tested compounds scored in any of these assays.

SMILES | Lung fibro prol | H69AR growth 86K | Jurkat viability | HUVEC inhibit
CCc1ccc(N2C(=O)NC(=O)C(Cc3ccc(OC)cc3OC)C2=O)cc1 (stereo unspecified) | 97 | 87 | . | 106
NS(=O)(=O)c1ccc(N=Cc2c(O)n(C3CCCCC3)c(=O)n(C3CCCCC3)c2=O)cc1 | 39* | 0.9* | 1 | 1.8*
CN(C)C(=O)On1c(-c2ccccc2)nc2ccc(Cl)cc21 | 90 | 38* | . | 98
CCOC(=O)C1SC2(C(F)F)CC1(O)c1c(c(OC)c3occc3c1OC)O2 (stereo unspecified) | 100 | 68 | -2 | 88
CC(C)OCCCNC(=O)c1c(N)n(Cc2cccs2)c2nc3ccccc3nc12 | 81 | 98 | -2 | 35
CSc1ncc(Cl)c(C(=O)O)n1 (tested in a mixture with another compound) | 103 | 101 | . | 94
O=c1cccc2n1CC1CC2CN(S(=O)(=O)c2ccccc2)C1 (stereo unspecified) | 101 | 92 | . | 110
COc1ccccc1OCCCn1cc(C(=O)c2ccco2)c2ccccc21 | 97 | 53 | -3 | 76
Clc1ccc(CSC(Cn2ccnc2)c2ccc(Cl)cc2Cl)cc1 (stereo unspecified) | 85 | 9.2* | . | 66
CCOP(=O)(OCC)C(C)(C)NC(=O)C(Cl)(Cl)Cl | 95 | 98 | . | 96
CC(C)CNC(=O)c1c(N)n(Cc2ccc3c(c2)OCO3)c2nc3ccccc3nc12 | 88 | 26* | . | 49
Nc1c(C(=O)OCC2CCCO2)c2nc3ccccc3nc2n1Cc1cccs1 (stereo unspecified) | 97 | 39* | 0 | 60
CN1CSC(=S)N(C)C1 | 99 | 28* | . | 102
Cc1nc2cc(C(F)(F)F)ccc2n1C1CCN(Cc2nnnn2Cc2cccs2)CC1 | 94 | 77 | . | 89
O=C(Cn1ncc2c3ccccc3n(Cc3ccc(F)cc3)c2c1=O)N1CCC2(CC1)OCCO2 | 96 | 101 | -1 | 99
COC(=O)CC1NC2CCCCC2NC1=O (stereo unspecified) | 100 | 93 | 1 | 99
CC(C)CCNC(=O)c1c(N)n(Cc2ccc3c(c2)OCO3)c2nc3ccccc3nc12 | 67 | 6.1* | . | 15*
CCCNC(=O)c1c(N)n(Cc2ccco2)c2nc3ccccc3nc12 | 92 | 26* | . | 65
COC(=O)C1CN(C#N)N(c2ccc(Cl)cc2)C12c1ccccc1-c1ccccc12 (stereo unspecified) | 2.1* | 2.3* | . | 2.4*
Clc1ccc(COC(Cn2ccnc2)c2ccc(Cl)cc2Cl)cc1 (stereo unspecified) | 78 | 26* | . | 9.2*
O=c1[nH]c2ccccc2n1C1CCN(CCCC(c2ccc(F)cc2)c2ccc(F)cc2)CC1 | 69 | 1.7* | . | 2.7*
Cc1oc2ccc(OC(=O)N(C)C)cc2c1C(=O)OC(C)C | 98 | 96 | 5 | 111
OC1(c2ccccc2F)CC2CCC(C1)N2CCN1CCOCC1 (stereo unspecified) | 104 | 100 | 0 | 90
CCC(=NCc1ccco1)c1c(O)n(C2CCCCC2)c(=O)[nH]c1=O | 99 | 32* | -3 | 102
O=C1NC(=O)C(=Cc2cn(CCOc3ccc4c(c3)OCO4)c3ccccc23)C(=O)N1 | 48* | 78 | . | 53
SMILES | Lung fibro prol | H69AR growth 86K | Jurkat viability | HUVEC inhibit
O=C1NC(=O)C2(Cc3ccccc3N3CCOCC32)C(=O)N1c1ccccc1 (stereo unspecified) | 94 | 19* | . | 72
CC(C)CCn1c(N)c(C(=O)NCc2cccs2)c2nc3ccccc3nc21 | 86 | 44 | . | 66
CC(C)n1nnnc1CN1CCN(C)CC1 | 98 | 97 | 2 | 97
CC(C)CNC(=O)c1c(N)n(Cc2ccco2)c2nc3ccccc3nc12 | 76 | 34* | . | 66
Cn1c(O)c(/C=N/c2ccccn2)c(=O)n(C)c1=O | 100 | 84 | . | 90
O=c1[nH]c(=O)n(C2CCCCC2)c(O)c1C1NCCc2ccccc21 (stereo unspecified) | 96 | 104 | -11 | 95
CNP1(NC)=NC(C(F)(F)F)=NC(C(F)(F)F)=N1 | 104 | 93 | -1 | 94
CC[N+](C)(CC)CCCOC(=O)C(O)(c1ccccc1)C1CCCCC1 (stereo unspecified) | 100 | 75 | . | 94
CCSP1(=S)N=C(N2CCOCC2)C(C#N)=C2CCCN21 (stereo unspecified) | 91 | . | -4 | 94
Cc1ccc(-c2nc(N(C)C3CCN(C)CC3)c3ccccc3n2)cc1 | 38* | 2.7* | . | 4.3*
Cc1nonc1-c1nc(-c2nonc2N)n[nH]1 | 96 | 85 | 5 | 88
C[C@H]1CCC[C@@H](O)CCC/C=C/c2cc(O)cc(O)c2C(=O)O1 | 70 | 6.5* | . | 34
CCCCCCn1c(=O)c(C(=O)Nc2ccncc2)c(O)c2ccccc21 | 55 | 12* | -4 | 63
CN1C[C@H](CNC(=O)OCc2ccccc2)C[C@@H]2c3cccc4c3c(cn4C)C[C@H]21 | 76 | 1.7* | . | 3.9*
CCC(CC)C1C(C#N)=C(N)Oc2c1c(=O)oc1ccccc21 (stereo unspecified) | 88 | 37* | . | 87
COc1ccc(C2NCc3ccc4c(c3-n3cccc32)OCO4)cc1O (stereo unspecified) | 52 | 29* | 78* | 43

From PubChem BioAssay
